Screens deposited in PubChem by The Scripps Research Institute Molecular Screening Center.
Fam108B inh: mouse Fam108B serine hydrolase inhibitors, primary screen, counter-screen for RBBP9 inhibitor project, biochemical, fluorescence polarization; inhibition, % at 9.51 µM; AID 1947, 2009; actives 0.33% (n = 300,000); recombinant Fam108B, FP-Rh probe fluorescence polarization;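 active = inhibition above the screen mean inhibition plus 3 SD, computed separately per campaign, cut at about 18% in these data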;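 note: inhibitors lower polarization as less probe binds the enzyme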
mABHD4 FP: ABHD4 inhibitors, primary screen, biochemical, fluorescence polarization, mouse; (Lyso)-N-acylphosphatidylethanolamine lipase (Mus musculus), Q8VD66; purified mABHD4, FP-Rh probe fluorescence polarization; inhibition, % at 8.92 µM; actives 0.54% (n = 370,000);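 active = inhibition exceeding the mean over every tested compound plus 3 SD, cut at about 30% in these data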;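 note: 0% = plate median of compound wells and 100% = S159A mutant with DMSO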
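Assay system: Wild-type mouse ABHD4 protein | Medium: HEPES pH 7.0 buffer, 150 mM NaCl, 0.01% Pluronic F-127 | Incubation: Enzyme–compound pre-incubation 45 min, then probe 60 min, both 25 °C | Technique: Fluorescence polarization with parallel and perpendicular emission, 525/598 nm | Evaluation: % inhibition of FP-Rh probe binding versus controls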
HTRA1 inhibitor: HTRA1 serine protease inhibitors, primary screen, biochemical, fluorescence polarization, HTS | inhibition, % at 5.96 µM | Q92743 | recombinant HTRA1, FP-rhodamine activity-based probe | actives 0.5% (n = 340,000); in the data active = inhibition above about 36%;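 note: 0% = enzyme with DMSO and 100% = wells lacking enzyme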
Target sequence (Q92743 whole entry, looked up): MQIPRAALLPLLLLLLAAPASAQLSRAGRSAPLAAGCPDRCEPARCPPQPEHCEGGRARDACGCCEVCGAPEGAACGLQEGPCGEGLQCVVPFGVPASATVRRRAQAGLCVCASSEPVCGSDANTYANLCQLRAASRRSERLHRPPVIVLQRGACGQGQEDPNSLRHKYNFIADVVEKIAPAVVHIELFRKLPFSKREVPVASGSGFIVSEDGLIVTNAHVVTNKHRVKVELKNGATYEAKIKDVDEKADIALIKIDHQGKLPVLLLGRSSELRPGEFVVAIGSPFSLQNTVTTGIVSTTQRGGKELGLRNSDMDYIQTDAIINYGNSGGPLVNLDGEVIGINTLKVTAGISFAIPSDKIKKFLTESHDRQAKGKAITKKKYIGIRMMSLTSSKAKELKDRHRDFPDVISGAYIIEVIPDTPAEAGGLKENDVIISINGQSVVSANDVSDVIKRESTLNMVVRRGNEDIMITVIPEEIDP
PME-1 primary: PME-1 inhibitors via competitive probe labeling, primary screen, biochemical, fluorescence polarization, FP-Rh probe, HTS; Protein phosphatase methylesterase 1 (Homo sapiens), Q9Y570; recombinant PME-1; inhibition, % at 5.9 µM; actives 0.53% (n = 320,000); AID 2130, 2009;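 active = inhibition above the campaign mean of all compounds plus 3 SD, cut at about 26% in these data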;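 note: competitive labeling of PME-1 active site by serine hydrolase directed probe; 0% = PME-1 with DMSO and 100% = wells lacking PME-1 enzyme; inhibitors block probe labeling so polarization falls and inhibition rises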
TCR CD3 inh: inhibitors of human TCR-CD3 interaction, primary screen, biochemical, fluorescence, TAMRA-labeled TCR probe | AID 651800, 2012 | actives 0.37% (n = 360,000) | T-cell receptor (TCR) | inhibition, % at 9.4 µM; in the data active = inhibition above about 19%;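 note: recombinant mutant TCR 2C K166C tagged with TAMRA read by polarization; 0% = receptor in buffer alone and 100% = receptor with positive control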
SIAE inh: human SIAE inhibitors, primary screen, biochemical, fluorescence polarization, FP-Rh probe, 1536-well HTS; SIAE FP-Rh probe binding; inhibition, % at 9.66 µM; actives 0.69% (n = 370,000); AID 1053197, 2014;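 active = inhibition above a cutoff: mean of compounds within the control limits plus 3 SD of those, cut at about 17% in these data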;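 note: 0% = plate median of compound wells and 100% = probe without SIAE protein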
SIAE confirm: human SIAE inhibitors, retest, confirmation, biochemical, fluorescence polarization, FP-Rh probe, triplicate; shares compounds with SIAE inh; SIAE FP-Rh activity-based probe; inhibition, % at 9.66 µM; actives 13% (n = 2,300);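 active = mean inhibition of the replicates above the hit cutoff set in the primary screen, cut at about 17% in these data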;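 note: 0% = SIAE with DMSO and probe and 100% = probe without SIAE; inhibitors lower polarization as more probe stays unbound to SIAE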
An asterisk follows results filed as active; nt = no result shown. Compounds with a hit are over-represented: about 1.8% of the library has one in this group of screens.

SMILES	Fam108B inh	mABHD4 FP	HTRA1 inhibitor	PME-1 primary	TCR CD3 inh	SIAE inh	SIAE confirm
COc1ccc(OC)c([N+](=O)[O-])c1C(N)=O	3.2	2.0	1.8	-0.6	3.8	33.0*	1.9
COc1ccc(NC(=O)[C@@H]2O[C@H](CO)[C@H](O)[C@H](O)[C@H]2O)cc1F	nt	7.3	nt	nt	3.2	1.8	nt
COc1ccc(/C(C)=N/N=C2/NC(=O)CC(C(=O)O)S2)cc1 (configuration not stated)	2.9	1.1	1.2	-6.2	5.3	22.1*	0.5
CN(CCOC(=O)c1cc2ccccc2o1)C1CN(Cc2cn(Cc3ccccc3C(F)(F)F)nn2)S(=O)(=O)C1 (configuration not stated)	nt	-14.7	nt	nt	nt	-3.2	nt
O=C(Nc1nncs1)c1c(F)c(F)c(F)c(F)c1F	5.8	5.9	-5.8	2.2	-0.3	20.2*	1.1
CC(=O)N1CCc2cc(S(=O)(=O)NCCC(=O)NCc3ccc(Cl)cc3)ccc21	nt	1.8	nt	nt	nt	-6.0	nt
Cc1c(N)c(C(C)(C)C)cc(C(C)(C)C)c1[N+](=O)[O-]	0.6	-14.8	-11.7	5.2	-2.0	-3.2	nt
O=C(c1ccccc1F)N1N=C(C(F)(F)F)CC1(O)c1ccccc1 (configuration not stated)	nt	-0.4	-5.6	nt	-5.8	1.9	nt
CC(C)C[C@@H]1COc2cc(Br)ccc2S(=O)(=O)N1Cc1cn(Cc2ccccc2)nn1	nt	-0.3	nt	nt	nt	3.2	nt
COC(=O)C1CN(C2CC2)CCS(=O)(=O)N1Cc1cn(Cc2ccccc2)nn1 (configuration not stated)	nt	0.8	nt	nt	nt	6.3	nt
Cn1c(N)c(N=O)c(=O)n(C)c1=O	1.1	-0.5	0.9	-3.5	6.3	17.1*	1.5
COC(=O)C1CN(Cc2ccc(C)cc2)CCS(=O)(=O)N1Cc1cn(Cc2ccc(F)cc2)nn1 (configuration not stated)	nt	-2.3	nt	nt	nt	60.4*	-3.0
COc1ccc(/C=C(\C#N)C(=O)Nc2cccc3ncccc23)cc1OC	4.2	-1.0	3.6	-3.5	0.9	-0.7	nt
CC(C)(C)c1ccc(OCCNC(=S)Nc2ccccc2)cc1	-5.8	-24.3	-45.5	-3.6	7.2	17.3*	-11.0
COc1ccc(CN2CCN(Cc3ccccc3F)CC2)c(OC)c1	-2.7	7.2	-7.6	5.1	-3.1	17.3*	-5.1
O=c1c2cn[nH]c2[nH]c(=S)n1-c1cccc2ccccc12	8.6	0.3	-5.9	0.2	8.9	22.6*	3.5
N#C/C(=C\c1cc2ccccc2nc1N1CCOCC1)C(=O)Nc1ccc(N2CCOCC2)cc1	5.0	-0.1	-0.2	-3.7	-7.8	19.8*	6.9
CCOC(=O)[C@]12CCCC=C1N(Cc1ccc(OC)cc1)C(=O)[C@@H]2CC(=O)N1CCN(C(=O)c2ccco2)CC1	nt	0.8	nt	nt	nt	-5.8	nt
CC(C)(C)OC(=O)NCc1cc2c(cc1/C=C/S(=O)(=O)NCc1ccc(F)cc1)OCO2	nt	-5.7	nt	nt	nt	2.5	nt
COc1ccccc1NC(=O)c1cc2c(CO)cnc(C)c2oc1=Nc1cc(OC)c(OC)c(OC)c1	2.5	4.5	0.2	0.1	-1.1	18.5*	5.0
COc1ccc(C(=O)NCCn2ccc3ccccc32)cc1OC	2.5	1.8	-5.8	-1.1	-0.8	21.6*	0.0
COc1cc(NC(=O)CSc2nc3ncnc(N)c3[nH]2)c(C(=O)O)cc1OC	1.1	-5.0	-2.6	0.5	-1.1	17.8*	0.5
O=C(N/N=C/c1sc(N2CCOCC2)nc1-c1ccccc1)c1ccccc1F	0.0	nt	nt	0.1	nt	nt	nt
OCC1(CO)COC(/C=C/c2ccccc2)=N1	2.9	4.3	6.9	-6.5	7.8	-6.1	nt
COc1ccc(NC(=O)c2cc3ccccc3cc2OC)cc1	-0.6	3.0	-18.1	-5.7	3.2	-8.9	nt
SMILES	Fam108B inh	mABHD4 FP	HTRA1 inhibitor	PME-1 primary	TCR CD3 inh	SIAE inh	SIAE confirm
COc1ccc(C2(O)CN(c3ccc(C)cc3)C3=[N+]2CCCC3)cc1 (configuration not stated)	1.0	3.9	-4.5	-5.3	3.4	20.0*	9.7
O=C(NN=Cc1cc([N+](=O)[O-])ccc1O)c1cccc2ccccc12	nt	-3.1	10.1	nt	-0.3	6.4	nt
O=C(CSc1nnc(SCc2ccccc2Cl)s1)N/N=C/c1c[nH]c2ccccc12	13.1	-5.2	1.7	35.6*	7.8	28.4*	9.3
Cc1ccc(-n2c3c(cc(C(=O)NCCCN4CCOCC4)c2=O)C(=O)CC(C)(C)C3)cc1	-1.5	0.2	3.6	-0.4	1.7	18.9*	-0.6
COC(=O)CSc1nc2ccc(N)cc2s1	3.3	7.9	5.8	-1.1	-4.2	18.1*	5.8
Cc1ccc(C(=O)OCc2nc3ccsc3c(=O)[nH]2)o1	1.5	3.3	-1.1	-1.8	0.9	4.3	nt
Cc1ccccc1N=C1Nc2ccccc2N[C@]12C[C@H]1CCC(=O)N3CC[C@@H](C2)[C@@H]13	nt	8.0	5.1	nt	-3.5	17.8*	1.5
CN(C)S(=O)(=O)c1cccc(C(=O)NC2CCSc3ccccc32)c1 (configuration not stated)	0.5	4.2	1.0	-2.1	3.4	24.5*	-4.4
O=C(OC12CCCN(C1)/C(=C/c1ccc(Cl)cc1)C2)c1ccc(F)cc1 (configuration not stated)	nt	7.4	nt	nt	nt	6.4	nt
O=C(NCC(NS(=O)(=O)OCC(Cl)(Cl)Cl)c1ccccc1)C(F)(F)F (configuration not stated)	6.4	0.2	-6.7	0.0	8.0	0.5	nt
N#CCC[C@@H]1CC[C@]2(CCCN(C(=O)c3ccco3)C2)O1	nt	-0.9	nt	nt	nt	2.1	nt
NC(=O)CC(NC(=O)Cc1cccc2ccccc12)c1ccc(N2CCN(c3ccccn3)CC2)c([N+](=O)[O-])c1 (configuration not stated)	-1.9	-2.5	-4.6	10.6	-1.7	3.2	nt
O=c1[nH]c2cc3c(cc2cc1CN(Cc1ccc2c(c1)OCO2)Cc1nnnn1CC1CCCO1)OCO3 (configuration not stated)	3.6	-1.4	-1.1	-6.6	-0.3	59.3*	-5.8
c1ccc(OCCNc2nc(NCC3CC3)nc3cc(-c4ccccc4)sc23)cc1	nt	15.5	nt	nt	1.8	22.4*	21.3*
COc1ccccc1NC(=O)c1cc2c(CO)cnc(C)c2oc1=Nc1ccc(OC)c(OC)c1	3.5	-9.9	17.0	2.1	-4.7	-16.3	nt
NC(=O)c1ccc(NC(=O)c2cc(S(=O)(=O)N3CCCCC3)ccc2N2CCOCC2)cc1	nt	5.2	-2.9	1.2	-0.5	21.2*	-3.4
CCN(Cc1ccccc1)c1ccccc1	nt	1.8	-0.5	nt	2.7	3.5	nt
COc1ccc(/C=N/Nc2nc(-c3ccc(Cl)cc3)cc(C(F)(F)F)n2)cc1OC	-1.1	-13.8	-12.2	13.5	-2.1	19.6*	0.3
